Experimental data of several laboratories.
Lines come from different studies, so protocols differ.
Cell line: HepG2
Effect on: cell growth or viability

SMILES	method	time	IC50
FC(F)(F)CN1CC(n2cc(Oc3ccn4nc(Cl)cc4n3)cn2)C1			> 512 µM
COc1cccc2c1C(=O)c1c(O)c3c(c(O)c1C2=O)C[C@@](O)(C(=O)CO)C[C@@H]3O[C@H]1C[C@H](N)[C@H](O)[C@H](C)O1			0.06 µM
CC1=CC(=O)c2ccccc2C1=O	MTT		9.25 µM
COc1ccc(N(Cc2csc(-c3ccccc3)n2)C(=O)CCCCCC(=O)NO)cc1	MTT	72 h	0.12 µM
C#CCNC(=O)c1c(-c2ccc(OC)cc2)oc2ccc(O)c(CN3CCCCC3)c12	resazurin	18 h	53.2 µM
COc1cccc(N=C2SCC(=O)N2c2nnc(-c3ccc(C(F)(F)F)cc3N=C3SCC(=O)N3c3cccc(OC)c3)s2)c1	MTT		80.1 µM
c1ccc(Oc2ccc(Nc3c4c(nc5ccccc35)CCC4)cc2)cc1	resazurin	72 h	9.45 µM
Cc1c2c(nn1C)CSCc1cc(n(C)n1)CSc1cc(c3ccccc3c1)OCCCc1c(C(=O)O)n(C)c3c-2c(Cl)ccc13	CCK-8		50 µM
CN1CCC(NC2CCc3[nH]c4c(C(N)=O)ccc(-c5ccccc5Cl)c4c3C2)CC1 (stereo not drawn)		96 h	0.0202 µM
c1ccc(Cc2nnc(-c3nn(Cc4ccccc4)c4ccccc34)o2)cc1		48 h	68.6 µM
CC(=O)OC[C@H]1O[C@@H](n2cc(Cn3c(C(=O)/C=C/c4ccc(F)cc4)nc4ccccc43)nn2)[C@H](OC(C)=O)[C@@H](OC(C)=O)[C@H]1OC(C)=O	LDH	48 h	1.61 µM
NC(=O)c1cnc(NCCc2ccc(O)c(Cl)c2)nc1NCc1ccccc1	CCK-8	48 h	1.37 µM
N=C(CC(O)c1cc2c(F)cc(F)cc2c2cc(C(F)(F)F)ccc12)Nc1ccc(F)c(F)c1 (stereo not drawn)	neutral red	24 h	7.8 µM
Fc1ccc2c(-c3nnc(Cc4ccccc4)[nH]3)nn(Cc3ccc(Cl)cc3Cl)c2c1		48 h	21.2 µM
CC(C)CNC(=S)N/N=C/c1cccc2cc3ccccc3nc12	MTT	48 h	> 50 µM
Fc1ccc2c(-c3ncc(-c4ccccc4)o3)nn(Cc3ccccc3)c2c1		48 h	39.9 µM
COc1cccc2c1C(=O)c1c(O)c3c(c(O)c1C2=O)C[C@@](O)(C(=O)CO)C[C@@H]3O[C@H]1C[C@H](N)[C@H](O)[C@H](C)O1	LDH	48 h	3.81 µM
CC(C)c1nc(N(C)S(C)(=O)=O)nc(-c2ccc(F)cc2)c1/C=C/[C@@H](O)C[C@@H](O)CC(=O)O	MTT	24 h	59.1 µg/mL
FC(F)(F)c1ccc(-c2nnc(-c3nn(Cc4ccc(Cl)cc4Cl)c4ccccc34)o2)cc1		48 h	304 µM
C#Cc1cccc(Nc2ncnc3cc(OCCOC)c(OCCOC)cc23)c1	LDH	48 h	2.07 µM
Clc1ccc(Cn2nc(-c3ncc(-c4ccccc4)s3)c3ccccc32)c(Cl)c1		48 h	129 µM

SMILES	method	time	IC50
COc1ccc(N(Cc2csc(-c3ccc(Br)cc3)n2)C(=O)CCCCCC(=O)NO)cc1	MTT	72 h	0.57 µM
CC(C)[C@@H](C)NC(=O)c1cc(-c2cc3ccccc3n2C)cc(C(=O)NCCc2ccccn2)n1	CCK-8		12.7 µM
CSc1ccccc1-c1ccc(C(N)=O)c2[nH]c3c(c12)CC(N)CC3 (stereo not drawn)			0.15 µM
CC(=O)c1nc2ccccc2n1Cc1cn([C@@H]2O[C@H](CO)[C@H](O)[C@H](O)[C@H]2O)nn1	LDH	48 h	1.67 µM
O=C1CS/C(=N\c2cc(C(F)(F)F)ccc2-c2nnc(N3C(=O)CS/C3=N\c3ccc(-c4ccccc4)cc3)s2)N1c1ccc(-c2ccccc2)cc1	MTT		87.7 µM
Cc1noc(-c2nn(Cc3ccc(Cl)cc3Cl)c3ccccc23)n1		48 h	51.4 µM
O=C1CS/C(=N\c2ccccc2O)N1c1nnc(-c2ccc(C(F)(F)F)cc2/N=C2\SCC(=O)N2c2ccccc2O)s1	MTT		31.1 µM
O=C(/C=C/c1ccc(F)cc1)c1nc2ccccc2n1Cc1cn([C@@H]2OC[C@@H](O)[C@H](O)[C@H]2O)nn1	LDH	48 h	1.63 µM
COc1ccc(N=C2SCC(=O)N2c2nnc(-c3ccc(C(F)(F)F)cc3N=C3SCC(=O)N3c3ccc(OC)cc3)s2)cc1	MTT		70.1 µM
Fc1ccc(NC(=S)N/N=C/c2cccc3cc4ccccc4nc23)cc1	MTT	48 h	> 50 µM
c1ccc(Cn2nc(-c3ncc(-c4ccccc4)s3)c3ccccc32)cc1		48 h	27.7 µM
CCCNC(=S)N/N=C/c1cccc2cc3ccccc3nc12	MTT	48 h	> 50 µM
CCOC(=O)c1c(-c2ccc(OC)cc2)oc2ccc(OCc3cn(Cc4ccccc4)nn3)c(CN3CCCCC3)c12	resazurin	18 h	70.5 µM
O=C(/C=C/c1ccc(F)cc1)c1nc2ccccc2n1Cc1cn([C@@H]2O[C@H](CO)[C@H](O)[C@H](O)[C@H]2O)nn1	LDH	48 h	1.64 µM
c1ccc(-c2noc(-c3nn(Cc4ccncc4)c4ccccc34)n2)cc1		48 h	32.9 µM
O=C1CS/C(=N\c2ccccc2Cl)N1c1nnc(-c2ccc(C(F)(F)F)cc2/N=C2\SCC(=O)N2c2ccccc2Cl)s1	MTT		55.5 µM
COc1cccc(NC(=S)N/N=C/c2cccc3cc4ccccc4nc23)c1	MTT	48 h	> 50 µM
O=C1CS/C(=N\c2cc(C(F)(F)F)ccc2-c2nnc(N3C(=O)CS/C3=N\c3ccc(Cl)cc3)s2)N1c1ccc(Cl)cc1	MTT		48.1 µM
COc1cccc2c1C(=O)c1c(O)c3c(c(O)c1C2=O)C[C@@](O)(C(=O)CO)C[C@@H]3O[C@H]1C[C@H](N)[C@H](O)[C@H](C)O1	MTT	75 h	0.48 µM
CCN(CC)CCNC(=O)c1c(C)[nH]c(/C=C2\C(=O)Nc3ccc(F)cc32)c1C	SRB		1.35 µM
O=C1CS/C(=N\c2cc(C(F)(F)F)ccc2-c2nnc(N3C(=O)CS/C3=N\c3cc(O)cc(Br)c3)s2)N1c1cc(O)cc(Br)c1	MTT		70.4 µM
